pIC50: −log10 of the molar value.
Assay: Inhibition of Bacillus pasteurii urease using urea substrate assessed as reduction in ammonia production after 15 mins by indophenol's method
Set-up: species or system Sporosarcina pasteurii
Method in brief: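 One unit of B. pasteurii urease in buffer containing 100 mM urea, incubated with test compound (added as 1 mM solution) at 30 °C for 15 min. Ammonia was measured by the indophenol method: phenol reagent and alkali reagent were added, and the increase in absorbance at 630 nm was read after 50 min on a plate reader.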

Row | SMILES | pIC50
1 | O=C1NC(=S)NC(=O)C1=Cc1c[nH]c2ccccc12 | 3.77
2 | CN(C)c1ccc(C=C2C(=O)NC(=S)NC2=O)cc1 | 4.23
3 | O=C1NC(=S)NC(=O)C1=Cc1ccc(O)cc1O | 4.49
4 | O=C1NC(=S)NC(=O)C1=Cc1ccc(O)c(O)c1 | 5.79
5 | COc1ccc(C=C2C(=O)NC(=S)NC2=O)cc1O | 4.64
6 | O=C1NC(=S)NC(=O)C1=Cc1ccc(O)c(O)c1O | 4.60
7 | COc1cc(C=C2C(=O)NC(=S)NC2=O)cc(OC)c1O | 4.33
8 | COc1cc(Br)c(C=C2C(=O)NC(=S)NC2=O)cc1OC | 4.33
9 | O=C1NC(=S)NC(=O)C1=Cc1cccs1 | 4.67
10 | CSc1ccc(C=C2C(=O)NC(=S)NC2=O)cc1 | 4.74
11 | O=C1NC(=S)NC(=O)C1=Cc1c(Cl)c2cc(Br)ccc2oc1=O | 4.20
12 | O=C1NC(=S)NC(=O)C1=Cc1ccncc1 | 4.80
13 | Cc1cccc(C=C2C(=O)NC(=S)NC2=O)n1 | 4.80
14 | COc1cc(C=C2C(=O)NC(=S)NC2=O)c(OC)cc1Br | 4.36
15 | COc1cc(C=C2C(=O)NC(=S)NC2=O)cc(I)c1O | 4.37
16 | O=C1NC(=S)NC(=O)C1C=C1c2ccccc2Cc2ccccc21 | 3.86
17 | O=C1NC(=S)NC(=O)C1=Cc1cc(Cl)cc(Cl)c1O | 4.30
18 | Nc1ccccc1C=C1C(=O)NC(=S)NC1=O | 4.49
19 | O=C1NC(=S)NC(=O)C1=Cc1ccc(C=C2C(=O)NC(=S)NC2=O)cc1 | 5.17
20 | O=C1NC(=S)NC(=O)C1=Cc1cc(Br)c(O)c(Br)c1 | 4.97
21 | Cc1ccccc1C=C1C(=O)NC(=S)NC1=O | 4.38
22 | CCOc1ccc(C=C2C(=O)NC(=S)NC2=O)cc1 | 4.53
23 | COc1cccc(C=C2C(=O)NC(=S)NC2=O)c1O | 4.72
24 | Cc1ccc(C=C2C(=O)NC(=S)NC2=O)o1 | 4.74
25 | COc1ccc(O)c(C=C2C(=O)NC(=S)NC2=O)c1 | 4.49
26 | O=C1NC(=S)NC(=O)C1=Cc1c(O)ccc2ccccc12 | 4.67
27 | COc1ccc(C=C2C(=O)NC(=S)NC2=O)cc1OC | 4.84
28 | NC(N)=S [THIOUREA] | 4.68
